Test [1] concerns West Nile virus. Put plainly: Tested for inhibition against Helicase activity of west nile virus (WNV) in presence of ATP adjusted to 9.5 uM and 4.7 pM of RNA duplex substrate. Type of test: functional. The gist of the method: (§1)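 Unwinding of a 32P 5'-end-labelled partial duplex (26-mer released strand on 40-mer template; DNA or RNA as per line, 4.7 pM nucleotide base), using purified NTPase/helicase (2 pmol WNV from infected Vero E6 medium; 0.5 pmol HCV or 4 pmol JEV NS3 domain, or 0.2 pmol Suv3(Δ1–159), E. coli-expressed). ATP was set at each enzyme's ATPase Km: WNV 9.5 μM, HCV 105 μM, JEV 235 μM, Suv3 4.2 μM. The reaction ran in pH 7.5 Tris with 2 mM MgCl2 for 30 min at 30 °C.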

The nature of test [2]: Tested for inhibition against Helicase activity of human NTPase/Helicase Suv3 (delta1-159) in presence of ATP adjusted to 4.2 uM and 4.7 pM of RNA duplex substrate. Type of test: functional. An outline of the steps: as §1
Test [3] can be described thus: Tested for inhibition against Helicase activity of human NTPase/Helicase Suv3 (delta1-159) in presence of ATP adjusted to 4.2 uM and 4.7 pM of DNA substrate. It counts as functional. An outline of the steps:
as §1

Test [4] deals with Japanese encephalitis virus. Briefly: Tested for inhibition against Helicase activity of Japanese encephalitis virus (JEV) in presence of ATP adjusted to 235 uM and 4.7 pM of RNA duplex substrate. It counts as functional. An outline of the steps:
as §1

Test [5] deals with Japanese encephalitis virus. Briefly: Tested for inhibition against Helicase activity of Japanese encephalitis virus (JEV) in presence of ATP adjusted to 235 uM and 4.7 pM of DNA substrate. It counts as functional. An outline of the steps: as §1
In test [6] the test system is Hepatitis C virus. Put plainly: Tested for inhibition against Helicase activity of hepatitis C virus (HCV) in presence of ATP adjusted to 105 uM and 4.7 pM of RNA duplex substrate. It counts as functional, Hepacivirus hominis. The gist of the method: as §1
The test system of test [7] is West Nile virus. Put plainly: Tested for activating effect of west nile virus (WNV) in presence of ATP adjusted to […] and 4.7 pM of DNA substrate. It counts as functional.
Test [8] concerns Hepatitis C virus. Briefly: Tested for activating effect of hepatitis C virus (HCV) in presence of ATP adjusted to 105 uM and 4.7 pM of DNA substrate. Type of test: functional, Hepacivirus hominis. An outline of the steps:
as §1

A short description of test [9]: Antimeasles activity determined. Type of test: functional.
Test [10] concerns Human rhinovirus sp. Briefly: Antirhino activity determined. Type of test: functional, organism-based.
For test [11], the system named is West Nile virus. Put plainly: Tested for inhibition against Helicase activity of west nile virus (WNV) in presence of ATP adjusted to 9.5 uM and 4.7 pM of DNA substrate. Type of test: functional. An outline of the steps:
as §1

The subject of test [12] is Hepatitis C virus. Put plainly: Tested for inhibition against Helicase activity of hepatitis C virus (HCV) in presence of ATP adjusted to 105 uM and 4.7 pM of DNA substrate. It counts as functional, Hepacivirus hominis. The gist of the method:
as §1

The test system of test [13] is Hepatitis B virus. Briefly: Tested for inhibition against […] in cultured human hepatoblastoma 2.2.15 cells. The conditions noted are these: HepG2 2.2.15. Type of test: functional, organism-based.
The subject of test [14] is Flavivirus. Briefly: Tested for inhibition against Flaviviridae NTPase/helicase (NTPase/helicase Non structural protein 3). As to conditions: Orthoflavivirus. It counts as functional.
Test [15] has as its system Japanese encephalitis virus. Briefly: Tested for inhibition against […] ATPase activity of Japanese encephalitis virus (JEV) in presence of ATP adjusted to 1*10e-4 of Km of enzyme. Type of test: functional. An outline of the steps: (§2)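 ATPase assay measuring 33Pi released from [γ-33P]ATP. Enzymes were 2 pmol WNV, 0.5 pmol HCV, 4 pmol JEV or 0.2 pmol Suv3(Δ1–159). The reaction ran in pH 7.5 Tris with 2 mM MgCl2 and 0.1 mg/mL BSA for 30 min at 30 °C and was stopped with activated charcoal; supernatant was scintillation-counted.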

In test [16] the test system is West Nile virus. Briefly: Tested for inhibition against 95 pM ATPase activity of west nile virus (WNV) in presence of ATP adjusted to 1*10e-4 of Km of enzyme. Type of test: functional. An outline of the steps:
as §2

For test [17], the system named is Hepatitis C virus. Briefly: Tested for inhibition against 1.05 nM ATPase activity of hepatitis C virus (HCV) in presence of ATP adjusted to 1*10e-4 of Km of enzyme. It counts as functional, Hepacivirus hominis. An outline of the steps: as §2
For test [18], the system named is Japanese encephalitis virus. Briefly: Tested for inhibition against 2.35 nM ATPase activity of Japanese encephalitis virus (JEV) in presence of ATP adjusted to 1*10e-5 of Km of enzyme. Type of test: functional. The gist of the method:
as §2

Test [19] can be described thus: Tested for inhibition against 42 pM ATPase activity of human NTPase/Helicase Suv3 (delta1-159) in presence of ATP adjusted to 1*10e-4 of Km of enzyme. It counts as functional. An outline of the steps: as §2
Test [20] deals with Hepatitis C virus. Put plainly: Tested for inhibition against 1.05 nM ATPase activity of hepatitis C virus (HCV) in presence of ATP adjusted to 1*10e-5 of Km of enzyme. Type of test: functional, Hepacivirus hominis. The gist of the method: as §2
A short description of test [21]: Tested for inhibition against 42 nM ATPase activity of human NTPase/Helicase Suv3 (delta1-159) in presence of ATP adjusted to 1*10e-5 of Km of enzyme. It counts as functional. An outline of the steps:
as §2

The test system of test [22] is West Nile virus. Put plainly: Tested for inhibition against 95 pM ATPase activity of west nile virus (WNV) in presence of ATP adjusted to 1*10e-5 of Km of enzyme. It counts as functional. An outline of the steps:
as §2

Some results are limits rather than exact numbers.

Among the data in ChEMBL document CHEMBL1145091, “Ring-expanded ("fat") nucleoside and nucleotide analogues exhibit potent in vitro activity against flaviviridae NTPases/helicases, including those of the West Nile virus, hepatitis C virus, and Japanese encephalitis virus” (J Med Chem, 2003) are IC50, ED200 and Ki values, retold here.

What is called IC50 is the concentration that gives 50% inhibition. As for `NC1=NC(=O)C2C(N=CN2[C@H]2O[C@H](CO)[C@@H](O)[C@H]2O)C(=O)N1` (some centres undefined), the IC50 is 220 µM in [1]; 3.5 µM in test [2]; above 500 µM in [3]; 4.5 µM in [4]; above 500 µM in test [5]; 12 µM in test [6]. Moreover, the ED200 in test [7] is 60 µM; in [8] it was 150 µM.

For the compound `NC1=NC(=O)C2C(N=C(c3ccccc3)N2C2O[C@H](CO)C(O)[C@H]2O)C(=O)N1` (single isomer, unassigned), the IC50 in test [9] stood at 500 nM; in test [10], 6.7 µM.

Consider `NC1=NC(=O)C2N=CNC2C(=O)N1` (centres undefined), for which the IC50 in test [1] was 220 µM; in test [2] it was 500 µM; in test [11] it was above 500 µM; in [4], above 500 µM; in test [5] it was above 500 µM; in [6] it was 200 µM. Further, the concentration for half-maximal inhibition (IC50) in [12] was above 500 µM.

Consider `NC1=NC(=O)C2C(N=CN2CCOCP(=O)(O)O)C(=O)N1` (centres undefined), for which the half-inhibitory concentration (IC50) in test [3] was above 500 µM; in [11] it was 500 µM; in [5], above 500 µM; in test [12], 200 µM.

For `NC1=NC(=O)C2C(N=CN2[C@@H]2O[C@H](CO)C(O)[C@H]2O)C(=O)N1` (single isomer, unassigned), the results for the IC50 in test [13] and in [14] were 130 nM and above 500 µM, respectively.

Take `O=C1NC2N=CNC2C(=O)N(Cc2ccccc2)N1` (centres undefined): the IC50 is above 500 µM in [1]; above 500 µM in test [2]; above 500 µM in [3]; 1.3 µM in test [11]; above 500 µM in [4]; above 500 µM in [5]. The IC50 in test [6] and in test [12] was above 500 µM in each case.

Consider `NC1=NC(=O)C2C(N=CN2[C@H]2CC(O)[C@@H](CO)O2)C(=O)N1` (single isomer, unassigned), for which the IC50 in [3], in test [11] and in test [5] was above 500 µM throughout. Moreover, the ED200 in [8] came to 100 µM.

As for `CO[C@@H]1[C@H](O)[C@@H](CO)O[C@H]1n1cnc2c(=O)[nH][nH]c(=O)c21`, the IC50 in test [3] was above 500 µM; in test [11] it was 30 µM; in [5] it was above 500 µM; in test [12] it was 450 µM.

Consider `Nc1nc(=O)c2c(ncn2[C@@H]2C[C@H](O)[C@@H](CO)O2)c(=O)[nH]1`, for which the IC50 in test [1] stood at 5.7 µM; in [2] it was 150 µM; in [3], 28 µM; in [11] it was 25 µM; in test [4] it was 2 µM; in [5], 13 µM. The IC50 is above 500 µM in [6] and 7 µM in [12].

Consider `O=C1NC2C(N=CN2Cc2ccccc2)C(=O)N(Cc2ccccc2)N1` (centres undefined), for which the 50% inhibitory concentration (IC50) in [1] is above 500 µM; in test [2], above 500 µM; in test [3], above 500 µM; in [11] it was 3.5 µM; in test [4], above 500 µM; in test [5], above 500 µM. In addition, the IC50 in test [6] and in test [12] was above 500 µM each time.

Consider `NC1=NC(=O)C2C(N=CN2COCCOCc2ccccc2)C(=O)N1` (centres undefined), for which the IC50 is 3.3 µM in [1]; 6 µM in test [2]; 5 µM in [3]; 5.7 µM in [11]; above 500 µM in test [4]; 150 µM in test [5]. Besides, the IC50 in test [6] came out at 5.5 µM; in [12], 11 µM.

The term Ki denotes a measure of affinity in units of concentration, obtained from inhibition or displacement. Turning to `N=C1N=C(N)N=C(N)C2N=CN(C3O[C@@H](COP(=O)(O)OP(=O)(O)OP(=O)(O)O)[C@H](O)[C@@H]3O)C12` (some centres undefined), the Ki amounted to 3.5 µM in [15], 380 nM in test [16], 200 nM in test [17] and 15 µM in [19]. The IC50 is 12 µM in test [18], 550 nM in test [20], 40 µM in [21] and 150 nM in test [22].

Turning to `O=C1NNC(=O)C2C(N=CN2C2O[C@H](COP(=O)(O)OP(=O)(O)OP(=O)(O)O)[C@@H](O)[C@H]2O)N1` (some centres undefined), the Ki in test [15] stood at 15 µM; in test [16] it was 2900 nM; in test [17] it was 1700 nM; in test [19], 45 µM. For the same compound, the half-maximal inhibitory concentration (IC50) in test [18] is 40 µM; in [20], 1500 nM; in test [21], 125 µM; in test [22], 4000 nM.

For `NC1=NC(=O)C2C(N=CN2COCCO)C(=O)N1` (centres undefined), the IC50 in test [11], in test [5] and in test [12] was above 500 µM throughout.

As for `O=C1NNC(=O)C2C(N=CN2C2O[C@H](CO)C(O)[C@H]2O)N1` (single isomer, unassigned), the IC50 in test [3], in test [11], in [5] and in [12] was above 500 µM each time.

Regarding `CO[C@@H]1[C@H](O)[C@@H](CO)O[C@H]1n1cnc2c(=O)[nH]c(N)nc(=O)c21`, the IC50 in [3], in [11] and in test [5] was above 500 µM in each case. Further, the ED200 in test [8] was determined as 350 µM.

For `N=C1N=C(N)N=C(N)C2N=CN(C3O[C@@H](CO)[C@H](O)[C@@H]3O)C12` (some centres undefined), the IC50 in [3], in test [11], in test [5] and in test [12] was above 500 µM throughout.
